Reference: ChEMBL document CHEMBL3351590, “8-Methyltryptanthrin-induced differentiation of P19CL6 embryonal carcinoma cells into spontaneously beating cardiomyocyte-like cells” (2014)
Activity calls are given as the source filed them. The rule behind the calls is not given here.

Legend:
P19CL6 [1] = test: Induction of differentiation of C3H/He mouse P19CL6 cells assessed as aggregate formation at 0.1 to 1 uM on day 10 by phase contrast microscopic analysis; type: functional, cell-based
In short: (§1)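 Cells are seeded at 2.0 × 10^4 per 35 mm dish in α-MEM with 10% FBS, penicillin and streptomycin, plus compound (final DMSO ≤0.1%), with medium changed every 48 h. Aggregates and beating aggregates are counted every 2 days by phase-contrast microscopy in five ×100 fields (total 8.8 mm2), up to day 18. Mean ± SEM, n = 7.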

P19CL6 [2] = test: Induction of Cav1.2 gene expression in C3H/He mouse P19CL6 cells; type: functional, cell-based
In short: (§2)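 P19CL6 cells are cultured in α-MEM with 10% FBS, with compound (final DMSO ≤0.1%) renewed every 48 h. Total RNA is taken on day 10 and/or 18 and reverse-transcribed with random primers. Real-time PCR: 95 °C 10 min, then 40 cycles of 95 °C 15 s and 60 °C 1 min. Expression is normalized to G3PDH and given as a ratio to day 0.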

P19CL6 [3] = test: Induction of differentiation of C3H/He mouse P19CL6 cells assessed as beating aggregate formation at 0.1 to 1 uM on day 10 by phase contrast microscopic analysis; type: functional, cell-based; in short: as §1
P19CL6 [4] = test: Effect on GJB1 gene expression in C3H/He mouse P19CL6 cells at 1 uM by RT-PCR analysis; type: functional, cell-based; in short: as §2
P19CL6 [5] = test: Effect on HCN4 gene expression in C3H/He mouse P19CL6 cells at 1 uM by RT-PCR analysis; type: functional, cell-based; in short: as §2
[6] = Decrease in Cav1.3 gene expression in C3H/He mouse P19CL6 cells at 1 uM on day 10 and day 18 by RT-PCR analysis; type: functional, cell-based; in short: as §2
[7] = Induction of BMP2 gene expression in C3H/He mouse P19CL6 cells at 1 uM measured on day 10 and 18 by RT-PCR analysis relative to control; type: functional
In short: (§3)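 Cardiac gene qPCR (α-MHC, GATA4, BMP2) in P19CL6 cells kept in α-MEM/10% FBS with agent, medium renewed at 48 h intervals. RNA is harvested on days 10 and 18 and reverse-transcribed with random primers. PCR runs 40 cycles (95 °C 15 s, 60 °C 1 min). Values are normalized to G3PDH, expressed relative to day 0, as mean ± SEM, n = 4.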

P19CL6 [8] = test: Effect on HCN2 gene expression in C3H/He mouse P19CL6 cells at 1 uM by RT-PCR analysis; type: functional, cell-based; in short: as §2
P19CL6 [9] = test: Induction of differentiation of C3H/He mouse P19CL6 cells assessed as beating aggregate formation on day 10 by phase contrast microscopic analysis; type: functional, cell-based; in short: as §1
P19CL6 [10] = test: Effect on Cav3.2 gene expression in C3H/He mouse P19CL6 cells at 1 uM by RT-PCR analysis; type: functional, cell-based; in short: as §2
P19CL6 [11] = test: Effect on GJA4 gene expression in C3H/He mouse P19CL6 cells at 1 uM by RT-PCR analysis; type: functional, cell-based; in short: as §2
[12] = Decrease in Cav3.1 gene expression in C3H/He mouse P19CL6 cells at 1 uM on day 10 by RT-PCR analysis relative to control; type: functional, cell-based; in short: as §2
P19CL6 [13] = test: Effect on GJC1 gene expression in C3H/He mouse P19CL6 cells at 1 uM by RT-PCR analysis; type: functional, cell-based; in short: as §2
[14] = Induction of Cav1.2 gene expression in C3H/He mouse P19CL6 cells at 1 uM on day 18 by RT-PCR analysis relative to control; type: functional; in short: as §2
P19CL6 [15] = test: Induction of GATA4 gene expression in C3H/He mouse P19CL6 cells at 1 uM by RT-PCR analysis; type: functional, cell-based; conditions: TDE = time-dependent effect; in short: as §3
[16] = Induction of differentiation of C3H/He mouse P19CL6 cells assessed as number of beating aggregates at 1 uM on day 18 by phase contrast microscopic analysis; type: functional; in short: as §1
[17] = Induction of differentiation of C3H/He mouse P19CL6 cells assessed as beating rate of cardiomyocyte-like cells at 1 uM on day 18 (reference value: 45.2 +/- 4.2 bpm); type: functional
P19CL6 [18] = test: Induction of alpha-MHC gene expression in C3H/He mouse P19CL6 cells at 1 uM by RT-PCR analysis; type: functional, cell-based; conditions: TDE = time-dependent effect; in short: as §3
[19] = Induction of GJA5 gene expression in C3H/He mouse P19CL6 cells at 1 uM on day 10 by RT-PCR analysis relative to control; type: functional; in short: as §2
[20] = Induction of alpha-MHC gene expression in C3H/He mouse P19CL6 cells at 1 uM measured on day 10 and 18 by RT-PCR analysis relative to control; type: functional; in short: as §3
[21] = Induction of GJA5 gene expression in C3H/He mouse P19CL6 cells at 1 uM on day 18 by RT-PCR analysis relative to control; type: functional; in short: as §2
[22] = Increase in area of beating aggregates in C3H/He mouse P19CL6 cells on day 18 by phase contrast microscopic analysis (reference value: 0.5 +/- 0.3 /mm2); type: functional
[23] = Induction of GJA1 gene expression in C3H/He mouse P19CL6 cells at 1 uM on day 18 by RT-PCR analysis relative to control; type: functional; in short: as §2
P19CL6 [24] = test: Induction of BMP2 gene expression in C3H/He mouse P19CL6 cells at 1 uM by RT-PCR analysis; type: functional, cell-based; conditions: TDE = time-dependent effect; in short: as §3
P19CL6 [25] = test: Induction of differentiation of C3H/He mouse P19CL6 cells assessed as aggregate formation at 0.1 to 1 uM on day 18 by phase contrast microscopic analysis; type: functional, cell-based; in short: as §1
P19CL6 [26] = test: Induction of Cav3.1 gene expression in C3H/He mouse P19CL6 cells at 1 uM on day 18 by RT-PCR analysis; type: functional, cell-based; in short: as §2
[27] = Induction of Cav1.2 gene expression in C3H/He mouse P19CL6 cells at 1 uM on day 10 by RT-PCR analysis relative to control; type: functional; in short: as §2
P19CL6 [28] = test: Induction of differentiation of C3H/He mouse P19CL6 cells assessed as beating aggregate formation at 0.1 to 1 uM on day 18 by phase contrast microscopic analysis; type: functional, cell-based; in short: as §1
P19CL6 [29] = test: Induction of Cav1.2 gene expression in C3H/He mouse P19CL6 cells at 1 uM by RT-PCR analysis; type: functional, cell-based; conditions: TDE = time-dependent effect; in short: as §2
P19CL6 [30] = test: Induction of differentiation of C3H/He mouse P19CL6 cells assessed as beating aggregate formation at 0.1 to 1 uM using compound dissolved in 0.03% DMSO by phase contrast microscopic analysis; type: functional, cell-based; in short: as §1
P19CL6 [31] = test: Induction of differentiation of C3H/He mouse P19CL6 cells assessed as aggregate formation on day 10 by phase contrast microscopic analysis; type: functional, cell-based; in short: as §1
P19CL6 [32] = test: Induction of Cav1.2 gene expression in C3H/He mouse P19CL6 cells on day 10 and 18 by RT-PCR analysis; type: functional, cell-based; in short: as §2
[33] = Induction of differentiation of C3H/He mouse P19CL6 cells assessed as number of aggregates at 1 uM on day 18 by phase contrast microscopic analysis (reference value: 38.2 +/- 8.4/mm2); type: functional; in short: as §1
[34] = Induction of GATA4 gene expression in C3H/He mouse P19CL6 cells at 1 uM measured on day 10 and 18 by RT-PCR analysis relative to control; type: functional; in short: as §3
P19CL6 [35] = test: Induction of BMP2 gene expression in C3H/He mouse P19CL6 cells at 1 uM measured on day 10 and 18 by RT-PCR analysis; type: functional, cell-based; in short: as §3
P19CL6 [36] = test: Induction of GATA4 gene expression in C3H/He mouse P19CL6 cells at 1 uM measured on day 10 and 18 by RT-PCR analysis; type: functional, cell-based; in short: as §3
P19CL6 [37] = test: Induction of alpha-MHC gene expression in C3H/He mouse P19CL6 cells at 1 uM measured on day 10 and 18 by RT-PCR analysis; type: functional, cell-based; in short: as §3

SMILES: CCCc1ccc2c(c1)C(=O)c1nc3ccccc3c(=O)n1-2
- Activity (P19CL6 [1]): inactive
- Activity (P19CL6 [2]): inactive
- Activity (P19CL6 [3]): inactive

SMILES: Cc1ccc2c(c1)C(=O)c1nc3ccccc3c(=O)n1-2
- Activity (P19CL6 [4]): inactive
- Activity (P19CL6 [5]): inactive
- inhibition [6]: Active
- fold change (FC) [7]: 84.4
- Activity (P19CL6 [8]): inactive
- Activity (P19CL6 [9]): Dose-dependent effect
- Activity (P19CL6 [10]): inactive
- Activity (P19CL6 [11]): inactive
- fold change (FC) [12]: 0.21
- Activity (P19CL6 [13]): inactive
- fold change (FC) [14]: 3.38
- Activity (P19CL6 [15]): tde
- Activity [16]: 33.7 /mm2
- Activity [17]: 52.1 bpm
- Activity (P19CL6 [18]): tde
- fold change (FC) [19]: 17.44
- fold change (FC) [20]: 1130.1
- fold change (FC) [21]: 7.06
- Activity [22]: 2.7 mm2
- fold change (FC) [23]: 1.38
- Activity (P19CL6 [24]): tde
- Activity (P19CL6 [25]): Active
- Activity (P19CL6 [26]): Active
- fold change (FC) [27]: 1.9
- Activity (P19CL6 [28]): Active
- Activity (P19CL6 [29]): tde
- Activity (P19CL6 [30]): Active
- Activity (P19CL6 [31]): Dose-dependent effect
- Activity (P19CL6 [32]): Dose-dependent effect
- Activity [33]: 47.3 /mm2
- fold change (FC) [34]: 30.3

SMILES: O=C1c2ccccc2-n2c1nc1ccccc1c2=O
- Activity (P19CL6 [1]): inactive
- Activity (P19CL6 [2]): inactive
- Activity (P19CL6 [3]): inactive
- Activity (P19CL6 [35]): inactive
- Activity (P19CL6 [36]): inactive
- Activity (P19CL6 [37]): inactive

SMILES: CCc1ccc2c(c1)C(=O)c1nc3ccccc3c(=O)n1-2
- Activity (P19CL6 [1]): inactive
- Activity (P19CL6 [2]): inactive
- Activity (P19CL6 [3]): inactive
